Assay [1] addresses T1, Melanocortin receptor 4 (Homo sapiens, UniProt P32245). In words: Activity against hMC4R transfected in HEK293 cells by intracellular cAMP accumulation. Type of assay: functional, cell-based. In outline:
(§1)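 HEK293 cells stably transfected with human receptor, grown to confluence in MEM with 10% FBS, seeded 48 h before assay. Cells preincubated 1 min at 37 °C in EBSS with IBMX (0.5 mM stock). Peptide added (10^-10 to 10^-5 M), 3 min at 37 °C. Stopped with ice-cold Tris/EDTA, boiled, cAMP measured by competitive binding kit. EC50 from nonlinear least-squares fit; mean of two experiments in triplicate.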

Assay [2] concerns the target T2, Melanocortin receptor 3 (Homo sapiens, UniProt P41968). In words: Activity against hMC3R transfected in HEK293 cells by intracellular cAMP accumulation. Type of assay: functional, cell-based. In a few lines:
as §1

The target of assay [3] is T3, Melanocyte-stimulating hormone receptor (Homo sapiens, UniProt Q01726). In words: Activity against hMC1R transfected in HEK293 cells by intracellular cAMP accumulation. Type of assay: functional, cell-based. In outline: as §1
The target in assay [4] is T4, Melanocortin receptor 5 (Homo sapiens, UniProt P33032). The experiment in a line: Activity against hMC5R transfected in HEK293 cells by intracellular cAMP accumulation. The format is functional, cell-based. In a few lines:
as §1

Assay [5] concerns the target T3, Melanocyte-stimulating hormone receptor. In words: Inhibitory activity against hMC1R transfected in HEK293 cells. Type of assay: cell-based. In outline:
(§2)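 Competition binding on whole HEK293 cells stably expressing the human receptor, seeded 48 h prior. Binding buffer was MEM, 25 mM HEPES pH 7.4, 0.2% BSA, 1,10-phenanthroline, leupeptin and bacitracin. Cells washed and lysed, then gamma counted. IC50 from nonlinear least-squares fit; mean of two experiments in triplicate.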
Target sequence in this assay (Q01726 whole entry): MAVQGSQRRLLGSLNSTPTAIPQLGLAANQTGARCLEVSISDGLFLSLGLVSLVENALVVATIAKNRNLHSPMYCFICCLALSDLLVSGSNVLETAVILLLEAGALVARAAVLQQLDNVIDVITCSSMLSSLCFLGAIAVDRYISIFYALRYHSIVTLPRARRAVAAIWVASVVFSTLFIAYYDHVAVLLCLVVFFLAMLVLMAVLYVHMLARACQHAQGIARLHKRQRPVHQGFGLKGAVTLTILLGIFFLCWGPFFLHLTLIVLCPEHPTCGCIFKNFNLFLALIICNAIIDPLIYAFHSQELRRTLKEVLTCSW

For assay [6], the target named is T4, Melanocortin receptor 5. In words: Inhibitory activity against hMC5R transfected in HEK293 cells. Type of assay: cell-based. In a few lines:
as §2

Assay [7] concerns the target T2, Melanocortin receptor 3. The experiment in a line: Inhibitory activity against hMC3R transfected in HEK293 cells. Type of assay: cell-based. In a few lines: as §2
Assay [8] has as its target T1, Melanocortin receptor 4. In words: Inhibitory activity against hMC4R transfected in HEK293 cells. Type of assay: cell-based. In outline:
as §2

Drawing on ChEMBL document CHEMBL1138987, “Development of cyclic gamma-MSH analogues with selective hMC3R agonist and hMC3R/hMC5R antagonist activities” (J Med Chem, 2006), this text covers %max, IC50 and EC50 for 18 molecules.

T4 sequence (P33032 whole entry): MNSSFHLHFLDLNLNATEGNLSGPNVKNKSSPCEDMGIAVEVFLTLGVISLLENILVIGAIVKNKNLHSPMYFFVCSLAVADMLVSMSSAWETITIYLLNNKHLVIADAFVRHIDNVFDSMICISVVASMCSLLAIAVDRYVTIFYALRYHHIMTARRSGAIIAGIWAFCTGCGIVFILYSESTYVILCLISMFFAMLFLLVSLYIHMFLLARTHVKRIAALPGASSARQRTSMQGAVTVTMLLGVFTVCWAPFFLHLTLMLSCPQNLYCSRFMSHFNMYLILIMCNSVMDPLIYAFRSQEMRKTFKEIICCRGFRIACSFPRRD
T1 sequence (P32245 whole entry): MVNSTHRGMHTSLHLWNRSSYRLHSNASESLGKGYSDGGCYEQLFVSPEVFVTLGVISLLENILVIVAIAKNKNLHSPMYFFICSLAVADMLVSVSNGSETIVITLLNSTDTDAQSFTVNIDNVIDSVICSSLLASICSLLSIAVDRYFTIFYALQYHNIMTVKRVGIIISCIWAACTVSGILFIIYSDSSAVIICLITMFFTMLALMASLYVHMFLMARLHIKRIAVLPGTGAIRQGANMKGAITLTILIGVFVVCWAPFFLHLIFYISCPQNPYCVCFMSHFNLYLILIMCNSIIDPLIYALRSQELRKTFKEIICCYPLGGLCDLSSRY
T2 sequence (P41968 whole entry): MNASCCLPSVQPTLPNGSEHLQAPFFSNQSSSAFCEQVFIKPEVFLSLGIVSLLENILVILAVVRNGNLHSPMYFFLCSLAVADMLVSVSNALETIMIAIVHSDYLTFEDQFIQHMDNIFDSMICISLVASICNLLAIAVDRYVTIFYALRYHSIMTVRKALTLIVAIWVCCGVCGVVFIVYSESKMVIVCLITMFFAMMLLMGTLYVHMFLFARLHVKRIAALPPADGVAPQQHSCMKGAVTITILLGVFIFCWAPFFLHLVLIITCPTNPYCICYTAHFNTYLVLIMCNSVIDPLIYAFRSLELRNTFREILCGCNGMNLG

In the case of `CCCC[C@@H]1NC(=O)CC[C@@H](C(N)=O)NC(=O)[C@H](Cc2c[nH]c3ccccc23)NC(=O)[C@H](CCCN=C(N)N)NC(=O)[C@@H](Cc2ccccc2)NC(=O)[C@H]2CCCN2C1=O`, the %max in assay [1] came out at 0%; in assay [2] it was 0%; in assay [3] it was 0%; in assay [4], 10%.
As for `CCCC[C@@H]1NC(=O)CC[C@@H](C(N)=O)NC(=O)[C@H](Cc2c[nH]c3ccccc23)NC(=O)[C@H](CCCN=C(N)N)NC(=O)[C@@H](Cc2ccccc2)NC(=O)[C@@H](CCC(N)=O)NC1=O`, the %max came out at 0% in assay [1], 60% in assay [2], 20% in assay [3] and 8% in assay [4].
For `CCCC[C@@H]1NC(=O)CC[C@@H](C(N)=O)NC(=O)[C@H](Cc2c[nH]c3ccccc23)NC(=O)[C@H](CCCN=C(N)N)NC(=O)[C@@H](Cc2ccccc2)NC(=O)[C@@H](CCC(=O)O)NC1=O`, in that order: 0%, 54%, 0% and 0%.
Consider `CCCC[C@@H]1NC(=O)CC[C@@H](C(N)=O)NC(=O)[C@H](Cc2c[nH]c3ccccc23)NC(=O)[C@H](CCCN=C(N)N)NC(=O)[C@@H](Cc2ccc3ccccc3c2)NC(=O)[C@H](CCC(=O)O)NC1=O`, for which the IC50 in assay [5] was greater than 10000 nM; in assay [6], 44 nM; in assay [7] it was 140 nM; in assay [8], 34 nM. For the same molecule, the %max is 0% in assay [1], 7% in assay [2], 0% in assay [3] and 0% in assay [4]. The concentration giving a half-maximal response (EC50) in assay [1] is greater than 10000 nM; in assay [2], 2800 nM; in assay [3], greater than 10000 nM; in assay [4], greater than 10000 nM.
Consider `CCCC[C@@H]1NC(=O)CC[C@@H](C(N)=O)NC(=O)[C@H](Cc2c[nH]c3ccccc23)NC(=O)[C@H](CCCN=C(N)N)NC(=O)[C@@H](Cc2ccccc2)NC(=O)[C@H](CCC(N)=O)NC1=O`, for which the IC50 is 1000 nM in assay [5], 500 nM in assay [6], 270 nM in assay [7] and greater than 10000 nM in assay [8]. Moreover, the EC50 is greater than 10000 nM in assay [1], 1700 nM in assay [2], 1000 nM in assay [3] and 300 nM in assay [4].
Take `CCCC[C@@H]1NC(=O)CC[C@@H](C(N)=O)NC(=O)[C@H](Cc2c[nH]c3ccccc23)NC(=O)[C@H](CCCN=C(N)N)NC(=O)[C@@H](Cc2ccccc2)NC(=O)[C@@H]2CCCN2C1=O`: the IC50 in assay [5] is greater than 10000 nM; in assay [6], 400 nM; in assay [7], 2700 nM; in assay [8], 2700 nM. For the same molecule, the concentration giving a half-maximal response (EC50) in assay [1] was 10000 nM; in assay [2] it was greater than 10000 nM; in assay [3] it was greater than 10000 nM; in assay [4] it was 850 nM.
Regarding `CCCC[C@@H]1NC(=O)CC[C@@H](C(N)=O)NC(=O)[C@H](Cc2c[nH]c3ccccc23)NC(=O)[C@H](CCCN=C(N)N)NC(=O)[C@@H](Cc2ccc3ccccc3c2)NC(=O)[C@@H](CC(=O)O)NC1=O`, the %max in assay [1], in assay [2], in assay [3] and in assay [4] was 0% throughout.
Consider `CCCC[C@@H]1NC(=O)CC[C@@H](C(N)=O)NC(=O)[C@H](Cc2c[nH]c3ccccc23)NC(=O)[C@H](CCCN=C(N)N)NC(=O)[C@@H](Cc2ccc3ccccc3c2)NC(=O)[C@H](CCC(N)=O)NC1=O`, for which the half-inhibitory concentration (IC50) in assay [5] was determined as 1000 nM; in assay [6], 1.4 nM; in assay [7], 1.4 nM; in assay [8] it was 65 nM. In addition, the %max in assay [1] was found to be 50%; in assay [2], 0%; in assay [3] it was 0%; in assay [4], 0%. The half-maximal effective concentration (EC50) is 130 nM in assay [1], greater than 10000 nM in assay [2], greater than 1000 nM in assay [3] and greater than 10000 nM in assay [4].
For `CCCC[C@@H]1NC(=O)CC[C@@H](C(N)=O)NC(=O)[C@H](Cc2c[nH]c3ccccc23)NC(=O)[C@H](CCCN=C(N)N)NC(=O)[C@@H](Cc2ccc3ccccc3c2)NC(=O)[C@H](Cc2cnc[nH]2)NC1=O`, the IC50 in assay [5] was greater than 10000 nM; in assay [6], 2.3 nM; in assay [7], 12 nM; in assay [8] it was 100 nM. In addition, the concentration for a half-maximal effect (EC50) in assay [1], in assay [2], in assay [3] and in assay [4] was greater than 10000 nM each time.
In the case of `CCCC[C@@H]1NC(=O)CC[C@@H](C(N)=O)NC(=O)[C@H](Cc2c[nH]c3ccccc23)NC(=O)[C@H](CCCN=C(N)N)NC(=O)[C@@H](Cc2ccccc2)NC(=O)[C@H](CCCN=C(N)N)NC1=O`, the 50% inhibitory concentration (IC50) worked out at 1400 nM in assay [5], 68 nM in assay [6], 140 nM in assay [7] and 270 nM in assay [8]. Besides, the EC50 in assay [1] was 174 nM; in assay [2], 1.2 nM; in assay [3] it was greater than 10000 nM; in assay [4], greater than 10000 nM.
As to `CCCC[C@@H]1NC(=O)CC[C@@H](C(N)=O)NC(=O)[C@H](Cc2c[nH]c3ccccc23)NC(=O)[C@H](CCCN=C(N)N)NC(=O)[C@@H](Cc2ccccc2)NC(=O)[C@H](Cc2c[nH]cn2)NC1=O`, the IC50 in assay [5] is greater than 10000 nM; in assay [6], 100 nM; in assay [7], 560 nM; in assay [8], 170 nM. Also, the %max in assay [1] worked out at 48%; in assay [2], 147%; in assay [3] it was 0%; in assay [4], 0%. Besides, the EC50 in assay [1] is 2000 nM; in assay [2], 37 nM; in assay [3] it was greater than 10000 nM; in assay [4] it was greater than 10000 nM.
As to `CCCC[C@@H]1NC(=O)CC[C@@H](C(N)=O)NC(=O)[C@H](Cc2c[nH]c3ccccc23)NC(=O)[C@H](CCCN=C(N)N)NC(=O)[C@@H](Cc2ccccc2)NC(=O)[C@H](CCC(=O)O)NC1=O`, the half-inhibitory concentration (IC50) in assay [5] was greater than 10000 nM; in assay [6] it was 3060 nM; in assay [7], 1200 nM; in assay [8], greater than 10000 nM. The EC50 in assay [1] was greater than 10000 nM; in assay [2], 4300 nM; in assay [3], greater than 10000 nM; in assay [4] it was greater than 10000 nM.
For `CCCC[C@@H]1NC(=O)CC[C@@H](C(N)=O)NC(=O)[C@H](Cc2c[nH]c3ccccc23)NC(=O)[C@H](CCCN=C(N)N)NC(=O)[C@@H](Cc2ccc3ccccc3c2)NC(=O)[C@H](Cc2c[nH]cn2)NC1=O`, the %max in assay [1], in assay [2], in assay [3] and in assay [4] was 0% in each case.
For `CCCC[C@@H]1NC(=O)CC[C@@H](C(N)=O)NC(=O)[C@H](Cc2c[nH]c3ccccc23)NC(=O)[C@H](CCCN=C(N)N)NC(=O)[C@@H](Cc2ccc3ccccc3c2)NC(=O)[C@H](CC(=O)O)NC1=O`, the IC50 was greater than 10000 nM in assay [5], 220 nM in assay [6], 820 nM in assay [7] and 170 nM in assay [8]. Further, the EC50 in assay [1], in assay [2], in assay [3] and in assay [4] was greater than 10000 nM throughout.
With `CCCC[C@@H]1NC(=O)CC[C@@H](C(N)=O)NC(=O)[C@H](Cc2c[nH]c3ccccc23)NC(=O)[C@H](CCCN=C(N)N)NC(=O)[C@@H](Cc2ccc3ccccc3c2)NC(=O)[C@@H](CCCN=C(N)N)NC1=O`, the %max in assay [1] is 10%; in assay [2], 0%; in assay [3] it was 0%; in assay [4] it was 0%.
Consider `CCCC[C@@H]1NC(=O)CC[C@@H](C(N)=O)NC(=O)[C@H](Cc2c[nH]c3ccccc23)NC(=O)[C@H](CCCN=C(N)N)NC(=O)[C@@H](Cc2ccc3ccccc3c2)NC(=O)[C@@H]2CCCN2C1=O`, for which the IC50 was greater than 10000 nM in assay [5], 10 nM in assay [6], 13 nM in assay [7] and 1000 nM in assay [8]. Further, the %max in assay [1], in assay [2], in assay [3] and in assay [4] was 0% in each case. The concentration giving a half-maximal response (EC50) in assay [1], in assay [2], in assay [3] and in assay [4] was greater than 10000 nM in each case.
`CCCC[C@@H]1NC(=O)CC[C@@H](C(N)=O)NC(=O)[C@H](Cc2c[nH]c3ccccc23)NC(=O)[C@H](CCCN=C(N)N)NC(=O)[C@@H](Cc2ccccc2)NC(=O)[C@@H](CCCN=C(N)N)NC1=O`: the %max in assay [1] stood at 63%; in assay [2] it was 112%; in assay [3] it was 0%; in assay [4], 0%.
With `CCCC[C@@H]1NC(=O)CC[C@@H](C(N)=O)NC(=O)[C@H](Cc2c[nH]c3ccccc23)NC(=O)[C@H](CCCN=C(N)N)NC(=O)[C@@H](Cc2ccc3ccccc3c2)NC(=O)[C@H](CCCC)NC1=O`, the IC50 in assay [5] turned out to be 3000 nM; in assay [6], 3.8 nM; in assay [7] it was 6 nM; in assay [8] it was 16 nM. Also, the %max worked out at 31% in assay [1], 0% in assay [2], 0% in assay [3] and 10% in assay [4]. Moreover, the EC50 in assay [1] was 340 nM; in assay [2] it was greater than 10000 nM; in assay [3], greater than 1000 nM; in assay [4], 200 nM.
